Experimental findings from ChEMBL document CHEMBL4706718, “1,2,4-Oxadiazole-Bearing Pyrazoles as Metabolically Stable Modulators of Store-Operated Calcium Entry” (ACS Med Chem Lett, 2021) are described below.

Molecules are shown by their SMILES. Calls of active or inactive are those of the source. The rule behind the calls is not given here.

Data set [1] in a line: Stability in CD-1 mouse liver S9 fraction assessed as parent compound remaining at 50 uM measured after 60 mins by HPLC-UV analysis. The data set is classed as ADME, subcellular. The note with it: read-out: Stabilty. Put shortly:
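Incubated in mouse liver MLS9 fraction supplemented with NADPH. Residual parent substrate measured after 1 h. Three independent experiments, mean ± SEM.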

For data set [2], the system named is HEK. Briefly: Inhibition of SOCE channel in tBhQ-treated HEK cells assessed as reduction in calcium entry by measuring residual activity at 10 uM preincubated for 600 secs followed by calcium addition by Fura-2 AM by fluorescence microscopic analysis relative to control. The data set is classed as cell-based. The note with it: Homo sapiens, time 600.0 sec. A digest of the protocol: (§1)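 HEK cells; intracellular Ca2+ stores emptied with tBhQ (50 μM) in the presence of compound at 10 μM. After 600 s, Ca2+ added and intracellular Ca2+ followed by Fura-2 fluorescence microscopy. SOCE given as percent activity vs control; peak amplitude, AUC and slope of the Ca2+ rise evaluated. Traces average 200 cells over three independent experiments; Mann–Whitney U test vs control.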

Data set [3] is described as follows: Cytotoxicity against HEK cells assessed as cell viability at 10 uM measured after 24 hrs by MTT assay relative to control. The data set is classed as cell-based. The note with it: human, read-out: Activity. Put shortly:
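MTT viability assay in HEK cells with compound at 10 μM.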
On the technique in general: Formazan colour is commonly taken as a measure of viable cells.

Data set [4] has as its system HEK. Briefly: Activation of SOCE channel in […] assessed as increase in calcium entry in resting cells at 10 uM […] by Fura-2 AM by fluorescence microscopic analysis. The data set is classed as cell-based. The note with it: Homo sapiens.
Data set [5] concerns HEK. Briefly: Activation of SOCE channel in tBhQ-treated HEK cells assessed as increase in AUC of calcium entry at 10 uM preincubated for 600 secs followed by calcium addition by Fura-2 AM by fluorescence microscopic analysis. It is filed as cell-based. The note with it: Homo sapiens, filed as activator, time 600.0 sec. Put shortly: as §1
The nature of data set [6]: Stability in CD-1 mouse liver microsomes assessed as parent compound remaining at 50 uM measured after 60 mins by HPLC-UV analysis. The note with it: read-out: Stabilty. It is filed as ADME, Microsome. For orientation: Microsomes from liver hold many membrane-bound enzymes, among them those of drug oxidation.

Turning to `Cc1noc(-c2cnn(-c3ccc(NC(=O)c4c(F)cccc4F)cc3)c2C(F)(F)F)n1`, the remaining at 1 h, 50 µM in data set [1] was > 99%.

As to `CCCC(C)OC(=O)c1cnn(-c2ccc(-n3cc(-c4cccc(C(=O)O)c4)nn3)cc2)c1C(F)(F)F` (stereo not drawn), the remaining at 1 h, 50 µM in data set [1] came out at 74%.

With `Cc1noc(-c2cnn(-c3ccc(NC(=O)c4ccc([N+](=O)[O-])cc4)cc3)c2C(F)(F)F)n1`, in data set [1], the remaining at 1 h, 50 µM is > 99%. Same read-out and setting: with `Cc1ccc(S(=O)(=O)Nc2ccc(-n3ncc(-c4nc(C)no4)c3C(F)(F)F)cc2)cc1` the figure was 76%. For the compound `Cc1noc(-c2cnn(-c3ccc(NC(=O)c4ccco4)cc3)c2C(F)(F)F)n1`, in data set [2], the Activity came to 61.1%. Turning to `CCOC(=O)c1cnn(-c2ccc(NC(=O)C(Cl)=C(Cl)Cl)cc2)c1C(F)(F)F`, in data set [1], the remaining at 1 h, 50 µM was found to be 43%. In the case of `Cc1noc(-c2cnn(-c3ccc(NC(=O)c4ccc(C#N)c(F)c4)cc3)c2C(F)(F)F)n1`, in data set [1], the remaining at 1 h, 50 µM amounted to 73%. With `CCCCCC(=O)Nc1ccc(-n2ncc(-c3nc(C)no3)c2C(F)(F)F)cc1`, in data set [3], the viability at 24 h, 10 µM was 88.5%. For the same compound, the remaining at 1 h, 50 µM in data set [1] was found to be 91%. In data set [4], the outcome was inactive. Besides, in data set [5], the outcome was Active.

`Cc1noc(-c2cnn(-c3ccc(NC(=O)c4c(C)noc4C)cc3)c2C(F)(F)F)n1`: in data set [1], the remaining at 1 h, 50 µM stood at 99%. Turning to `COc1ccc(OC)c(-c2ccc(NC(=O)c3ccncc3F)cc2)c1`, the remaining at 1 h, 50 µM in data set [6] was determined as 15%.
